In BindingDB's records for doi:10.1021/jm020820h (2002):

Experiments:
[1] = Effective concentration required to inhibit HIV-1 induced cytopathicity in CEM cell culture by 50%.
[2] = Effective concentration required to inhibit HIV-1 induced cytopathicity in MT-4 cell culture by 50%.
[3] = biological target: T1, Reverse transcriptase/RNaseH (Human immunodeficiency virus 1, UniProt Q72547); assay: Effective concentration required to inhibit HIV-1 induced cytopathicity in MT-4 cell culture by 50%.
In short: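 MT-4 cells at 3 × 10⁵/mL infected with HIV-1 or HIV-2 at ~100 CCID₅₀ per mL, mixed 1:1 with compound dilutions. Cytopathicity read by trypan blue dye exclusion after 5 days. EC₅₀ is the concentration giving 50% protection against the virus-induced loss of cell viability.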

[4] = biological target: T1, Reverse transcriptase/RNaseH; assay: Effective concentration required to inhibit HIV-1 induced cytopathicity in CEM cell culture by 50%.
In short: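 CEM cells at 4 × 10⁵/mL infected with HIV-1 or HIV-2 at ~100 CCID₅₀ per mL, mixed 1:1 with compound dilutions. Giant cell formation scored microscopically after 4 days. EC₅₀ is the concentration inhibiting virus-induced cytopathicity by 50%.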

SMILES | EC50 [1] [µM] | EC50 [2] [µM] | EC50 [3] [µM] | EC50 [4] [µM]
Cc1cn(C2OC(CO[Si](C)(C)C(C)(C)C)C3(OS(=O)(=O)C=C3N)C2O[Si](C)(C)C(C)(C)C)c(=O)n(C)c1=O (configuration not stated) | 0.04 | – | – | –
Cc1cn(C2OC(CO[Si](C)(C)C(C)(C)C)C3(OS(=O)(=O)C(Br)=C3N)C2O[Si](C)(C)C(C)(C)C)c(=O)[nH]c1=O (configuration not stated) | 0.85 | 0.93 | – | –
CC=C1C(=N)C2(OS1(=O)=O)C(CO[Si](C)(C)C(C)(C)C)OC(n1cc(C)c(=O)[nH]c1=O)C2O[Si](C)(C)C(C)(C)C (configuration not stated) | – | – | 3.2 | 4
CC=C1C(=N)C2(OS1(=O)=O)C(CO)OC(n1cc(C)c(=O)[nH]c1=O)C2O[Si](C)(C)C(C)(C)C (configuration not stated) | – | – | 23 | 15
COC(=O)CC=C1C(=N)C2(OS1(=O)=O)C(CO[Si](C)(C)C(C)(C)C)OC(n1cc(C)c(=O)[nH]c1=O)C2O[Si](C)(C)C(C)(C)C (configuration not stated) | – | – | 3.7 | 3
Cc1cn(C2OC(CO[Si](C)(C)C(C)(C)C)C3(OS(=O)(=O)C(=CCCO)C3=N)C2O[Si](C)(C)C(C)(C)C)c(=O)n(C)c1=O (configuration not stated) | – | – | 5.9 | 2.8
CC1=C(N)C2(OS1(=O)=O)C(CO[Si](C)(C)C(C)(C)C)OC(n1cc(C)c(=O)n(C)c1=O)C2O[Si](C)(C)C(C)(C)C (configuration not stated) | 2.2 | 0.25 | – | –
Cc1cn(C2OC(CO[Si](C)(C)C(C)(C)C)C3(OS(=O)(=O)C(c4ccsc4)=C3N)C2O[Si](C)(C)C(C)(C)C)c(=O)n(C)c1=O (configuration not stated) | – | 2.3 | – | –
Cc1cn(C2OC(CO[Si](C)(C)C(C)(C)C)C3(OS(=O)(=O)C(I)=C3N)C2O[Si](C)(C)C(C)(C)C)c(=O)n(C)c1=O (configuration not stated) | – | 0.11 | – | –
Cc1cn(C2OC(CO[Si](C)(C)C(C)(C)C)C3(OS(=O)(=O)C(c4ccccc4)=C3N)C2O[Si](C)(C)C(C)(C)C)c(=O)n(C)c1=O (configuration not stated) | – | 1.7 | – | –
CCOC(=O)CC=C1C(=N)C2(OS1(=O)=O)C(CO[Si](C)(C)C(C)(C)C)OC(n1cc(C)c(=O)[nH]c1=O)C2O[Si](C)(C)C(C)(C)C (configuration not stated) | – | – | 10 | 3.5
Cc1cn(C2OC(CO[Si](C)(C)C(C)(C)C)C3(OS(=O)(=O)C(c4ccccc4)=C3N)C2O[Si](C)(C)C(C)(C)C)c(=O)[nH]c1=O (configuration not stated) | 2.5 | 6.7 | – | –
COC(=O)CC=C1C(=N)C2(OS1(=O)=O)C(CO[Si](C)(C)C(C)(C)C)OC(n1cc(C)c(=O)n(C)c1=O)C2O[Si](C)(C)C(C)(C)C (configuration not stated) | – | – | 2.9 | 0.98
CNC1=C(C)S(=O)(=O)OC12C(CO[Si](C)(C)C(C)(C)C)OC(n1cc(C)c(=O)n(C)c1=O)C2O[Si](C)(C)C(C)(C)C (configuration not stated) | > 100 | > 250 | – | –
Cc1cn([C@@H]2O[C@H](CO[Si](C)(C)C(C)(C)C)[C@@]3(OS(=O)(=O)C(=CCCO)C3=N)[C@H]2O[Si](C)(C)C(C)(C)C)c(=O)[nH]c1=O [1-[(5R,6R,8R,9R)-4-amino-9-(tert-butyl-dimethyl-silanyloxy)-6-(tert-butyl-dimethyl-silanyloxymethyl)-3-(3-hydroxy-propenyl)-2,2-dioxo-1,7-dioxa-2lambda*6*-thia-spiro[4.4]non-3-en-8-yl]-5-methyl-1H-pyrimidine-2,4-dione] | – | – | 6.6 | –
Cc1cn([C@@H]2O[C@H](CO[Si](C)(C)C(C)(C)C)[C@@]3(OS(=O)(=O)C(I)=C3N)[C@H]2O[Si](C)(C)C(C)(C)C)c(=O)[nH]c1=O [1-[(5R,6R,8R,9R)-4-amino-9-(tert-butyl-dimethyl-silanyloxy)-6-(tert-butyl-dimethyl-silanyloxymethyl)-3-iodo-2,2-dioxo-1,7-dioxa-2lambda*6*-thia-spiro[4.4]non-3-en-8-yl]-5-methyl-1H-pyrimidine-2,4-dione] | 0.06 | 0.12 | – | –
